Measured values collected from several papers.
Lines come from different studies, so protocols differ.
MPO: Myeloperoxidase (MPO, Homo sapiens, UniProt P05164)
SLC6A2: Sodium-dependent noradrenaline transporter (SLC6A2, Homo sapiens, UniProt P23975)
FGR: Tyrosine-protein kinase Fgr (FGR, Homo sapiens, UniProt P09769)

With `NC/C(=C\F)COc1cccc(Cn2c(=S)[nH]c(=O)c3[nH]cnc32)c1` the inhibition was 98.5% (MPO; enzyme activity, inhibitor, fluorescence; 0.3333 µM).
The Emax of `CC(=O)N[C@H](CCCNC(=N)N)C(=O)N[C@H]1CSSC[C@@H](C(N)=O)NC(=O)[C@H](Cc2c[nH]c3ccccc23)NC(=O)[C@H](CCCNC(=N)N)NC(=O)[C@@H](Cc2ccccc2)NC(=O)[C@H](Cc2c[nH]cn2)NC(=O)[C@H](CCC(=O)O)NC1=O` is reported as 100% (Melanocortin receptor 4 (MC4R, Homo sapiens, UniProt P32245); cAMP, agonist; CHO-K1).
For `COc1ccc(Cl)cc1-c1cc(=O)[nH]c(=S)n1CC(N)=O`, the inhibition was 87.6% (MPO; enzyme activity, inhibitor, fluorescence; 0.5556 µM).
`N#CC[C@@]12C[C@@H]1[C@@H](n1cnc3c(NC4CC4)nc(C#Cc4ccc(Cl)s4)nc31)[C@H](O)[C@@H]2O` has an inhibition of 28% (SLC6A2; ligand displacement, radioligand; 10 µM).
For `CC(C)[C@H](CN1CCc2ccccc2C1)NC(=O)C=Cc1ccccc1`, the inhibition was 55.7% (Kappa-type opioid receptor (Oprk1, Mus musculus, UniProt P33534); ligand displacement, radioligand; 10 µM).
`C1=C/COCc2cc(ccc2OCCN2CCCC2)Nc2nccc(n2)-c2cccc(c2)COC/1` has a remaining signal of 96% (FGR; cell-free assay; 0.1 µM).
The remaining binding of `COc1ccc2oc(-c3ccc4nc(N)oc4c3)c/c(=N\c3ccccc3NC(=O)CCN)c2c1` is reported as 94% (Fibroblast growth factor receptor 1 (FGFR1, Homo sapiens, UniProt P11362); binding; 1 µM).
The inhibition of `N#CC[C@@]12C[C@@H]1[C@@H](n1cnc3c(NCc4cccc(Cl)c4)nc(C#Cc4ccc(Cl)s4)nc31)[C@H](O)[C@@H]2O` is reported as 76% (SLC6A2; ligand displacement, radioligand; 10 µM).
The inhibition of `Cc1cc(O)c(-c2ccc([C@@H](C)CN(C)C)cc2)c2c1[nH]c(=O)c1sccc12` is reported as 13.6% (STE20/SPS1-related proline-alanine-rich protein kinase (STK39, Homo sapiens, UniProt Q9UEW8); enzyme activity, inhibitor; 0.1 µM).
The inhibition of `CNc1nc(I)nc2c1ncn2[C@H]1[C@H](O)[C@H](O)[C@]2(CC#N)C[C@H]12` is reported as -6% (SLC6A2; ligand displacement, radioligand; 10 µM).
The remaining activity of `CC(C)OCCn1c(=S)[nH]c(=O)c2[nH]ccc21` is reported as 27.6% (MPO; enzyme activity, inhibitor; 0.68 µM).
For `CSc1nc(NCCC2CC2)c2ncn([C@H]3[C@H](O)[C@H](O)[C@@H]4C[C@@H]43)c2n1`, the inhibition was 5% (SLC6A2; ligand displacement, radioligand; 10 µM).
`CCCCC(=O)Nc1ccc(-c2ccc3ncn(CCC)c(=O)c3c2)cn1` has a remaining binding of 100% (FGR; binding, competition with immobilised ligand; 0.5 µM).
